# According to ChEMBL document CHEMBL3864121, “Development of ebsulfur analogues as potent antibacterials against methicillin-resistant Staphylococcus aureus” (Bioorg Med Chem, 2016):
# Active and inactive are the calls of the source. No cut-off for these calls is given here.
# System: Staphylococcus aureus
# Test: Bacteriostatic activity against methicillin-resistant Staphylococcus aureus S22 at 0.5 times MIC measured up to 3 to 6 hrs by time kill analysis
# Assay type: functional
# Conditions: not given
row,SMILES,Activity
1,O=c1c2ccccc2sn1-c1ccccc1,Active

# System: Staphylococcus aureus
# Test: Bacteriostatic activity against methicillin-resistant Staphylococcus aureus S22 at MIC measured up to 3 to 6 hrs by time kill analysis
# Assay type: functional
# Conditions: not given
row,SMILES,Activity
1,O=c1c2ccccc2sn1-c1ccccc1,Active

# System: Staphylococcus aureus
# Test: Bacteriostatic activity against methicillin-resistant Staphylococcus aureus S22 at 4 times MIC measured after 24 hrs by time kill analysis
# Assay type: functional
# Conditions: not given
row,SMILES,Activity
1,O=c1c2ccccc2sn1-c1ccccc1,Active

# System: Staphylococcus aureus
# Test: Antibiofilm activity against methicillin-sensitive Staphylococcus aureus ATCC 6538 assessed as reduction of biofilm at […] ug/ml measured after 24 hrs by crystal violet staining based method relative to control
# Assay type: functional
# Set-up: scale not given: the % may be the effect or the level left
# Conditions: not given
row,SMILES,Activity [%]
1,O=c1c2ccccc2sn1-c1ccccc1,40

# System: not listed separately
# Test: Cytotoxicity against mouse RBCs assessed as hemolysis up to […] measured after 1 hr
# Assay type: toxicity, Erythrocyte
# Conditions: mouse red blood cells, read-out: Activity
row,SMILES,hemolysis at 1 h [%]
1,O=c1c2ccccc2sn1-c1ccccc1,≤ 20

# Organism: Mus musculus
# Test: Cytotoxicity against mouse RBCs assessed as hemolysis at 0.24 to 31.2 ug/ml measured after 1 hr
# Assay type: toxicity
# Conditions: erythrocyte
# Summary of the method: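 Murine red blood cells were exposed to compounds at various concentrations, with amikacin as a control. Percent hemolysis was scored against untreated cells (0%) and 1% Triton X (100%).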
row,SMILES,Activity
1,O=c1c2ccccc2sn1-c1ccccc1,Non-Toxic

# System: Staphylococcus epidermidis RP62A
# Test: Inhibition of thioredoxin reductase in Staphylococcus epidermidis ATCC 35984 assessed as induction of ROS production at 1 to 4 times MIC measured after 1 hr by DCFH-DA staining-based fluorescence microscopic analysis
# Conditions: not given
# Summary of the method: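 Untreated cells served as the negative control and 1 mM H2O2 as the positive control. Cells were stained with DCFH-DA (40 µg/mL) and ROS were visualized by fluorescence microscopy.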
row,SMILES,Activity
1,O=c1c2ccccc2sn1-c1ccccc1,Active

# System: Staphylococcus aureus
# Test: Antibacterial activity against methicillin-resistant Staphylococcus aureus S22 using 1 10^6CFU/ml measured after overnight incubation by broth double-dilution method
# Assay type: functional
# Conditions: not given
row,SMILES,Activity
1,O=c1c2ccccc2sn1-c1ccccc1,Active
